Measurements: ChEMBL document CHEMBL2401652 (J Med Chem, 2013)
Calls of active or inactive are those of the source. No cut-off for these calls is given here.

Tests used:
[1] = Binding affinity to DNA (unknown origin) assessed as induction of conformational changes at 300 uM after 2 hrs by CD spectrometric analysis
Procedure, shortened: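 DNA at 1000 μg/mL in 50 mM Tris-HCl, pH 7.5, incubated with ligand for 2 h at 37 °C, then CD spectra recorded at 25 °C. Conformational change was judged from the 275 nm band (base stacking) and the 245 nm band (B-conformation).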

[2] = Binding affinity to DNA (unknown origin) at 100 uM after 2 hrs by UV-Vis absorption spectroscopic analysis
Procedure, shortened: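 DNA (100 μg/mL; stock 1.0 mg/mL in 50 mM Tris-HCl pH 7.5, 50 mM NaCl) with ligand fixed at 100 μM; incubated at 37 °C, then diluted six-fold; absorbance scanned 220–350 nm at 25 °C, 1 cm quartz cell; 260 nm band monitored.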

PANC-1 [3] = assay: Induction of apoptosis in human PANC1 cells assessed as PARP cleavage at 50 uM after 24 hrs by Western blot analysis; type: functional, cell-based
Procedure, shortened: (§1)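 Cells (1.5 × 10^6) treated 24 h at 25 or 50 μM; 50 μg protein per lane on 10% SDS-PAGE, nitrocellulose, 2% TBS-BSA block, primary antibody overnight at 4 °C, HRP secondary, ECL detection; β-actin loading control; untreated controls in parallel.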

T98G [4] = assay: Induction of apoptosis in human T98G cells assessed as PARP cleavage at 50 uM after 24 hrs by Western blot analysis; type: functional, cell-based
Procedure, shortened: (§2)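 Cells (1.5 × 10^6) exposed 24 h to compound (25 or 50 μM). 50 μg protein per lane resolved on 10% SDS-PAGE and transferred to nitrocellulose. Membrane blocked in 2% TBS-BSA, then probed with primary antibody overnight at 4 °C and HRP secondary. Detection by ECL, with β-actin as loading control. Untreated control run in parallel.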

PANC-1 [5] = assay: Induction of apoptosis in human PANC1 cells assessed as procaspase-9 cleavage at 50 uM after 24 hrs by Western blot analysis; type: functional, cell-based; procedure, shortened: as §2
PANC-1 [6] = assay: Induction of apoptosis in human PANC1 cells assessed as procaspase-8 cleavage at 50 uM after 24 hrs by Western blot analysis; type: functional, cell-based; procedure, shortened: as §1
T98G [7] = assay: Induction of apoptosis in human T98G cells assessed as procaspase-9 cleavage at 50 uM after 24 hrs by Western blot analysis; type: functional, cell-based; procedure, shortened: as §2
PANC-1 [8] = assay: Induction of apoptosis in human PANC1 cells assessed as procaspase-7 cleavage at 50 uM after 24 hrs by Western blot analysis; type: functional, cell-based; procedure, shortened: as §1
T98G [9] = assay: Induction of apoptosis in human T98G cells assessed as procaspase-8 cleavage at 50 uM after 24 hrs by Western blot analysis; type: functional, cell-based; procedure, shortened: as §2
T98G [10] = assay: Induction of apoptosis in human T98G cells assessed as procaspase-7 cleavage at 50 uM after 24 hrs by Western blot analysis; type: functional, cell-based; procedure, shortened: as §2
PANC-1 [11] = assay: Downregulation of total Bid expression in human PANC1 cells at 50 uM after 24 hrs by Western blot analysis; type: functional, cell-based; procedure, shortened: as §1
PANC-1 [12] = assay: Downregulation of Bcl-xL expression in human PANC1 cells at 50 uM after 24 hrs by Western blot analysis; type: functional, cell-based; procedure, shortened: as §1
T98G [13] = assay: Downregulation of total Bid expression in human T98G cells at 50 uM after 24 hrs by Western blot analysis; type: functional, cell-based; procedure, shortened: as §1
T98G [14] = assay: Downregulation of Bcl-xL expression in human T98G cells at 50 uM after 24 hrs by Western blot analysis; type: functional, cell-based; procedure, shortened: as §1
PANC-1 [15] = assay: Induction of mitochondrial transmembrane depolarization in human PANC1 cells at 30 uM after 24 hrs by JC1 staining-based flow cytometric analysis (reference value: 2.7%); type: functional
T98G [16] = assay: Induction of mitochondrial transmembrane depolarization in human T98G cells at 30 uM after 24 hrs by JC1 staining-based flow cytometric analysis (reference value: 10.26%); type: functional
PANC-1 [17] = assay: Induction of apoptosis in human PANC1 cells at 30 uM after 24 hrs by dUTP-FITC staining-based TUNEL assay (reference value: 0.17%); type: functional
T98G [18] = assay: Induction of apoptosis in human T98G cells at 30 uM after 24 hrs by dUTP-FITC staining-based TUNEL assay (reference value: 1.88%); type: functional
PANC-1 [19] = assay: Induction of apoptosis in human PANC1 cells at 30 uM after 24 hrs by 7-AAD-based FACS flow cytometric analysis (reference value: 5.18%); type: functional
T98G [20] = assay: Induction of apoptosis in human T98G cells at 30 uM after 24 hrs by 7-AAD-based FACS flow cytometric analysis (reference value: 5.3%); type: functional
T98G [21] = assay: Induction of apoptosis in human T98G cells assessed as induction of DNA damage at 20 uM after 24 hrs by comet assay relative to untreated control; type: functional
Procedure, shortened: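 T98G cells (1 × 10^5) treated 24 h with 0 or 20 μM. About 20000 cells embedded in 0.5% low-melting agarose and lysed overnight at 4 °C at pH 10. Alkaline electrophoresis (pH 13) for 30 min at 300 mA at 4 °C, then ethidium bromide staining. Tail length (nucleus centre to tail tip) from ≥20 comets, reported as mean ± SD.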

T98G [22] = assay: Cytotoxicity against human T98G cells assessed as growth inhibition at 50 uM by MTT assay; type: functional, cell-based; conditions: TDE = time-dependent effect
HeLa = assay: Cytotoxicity against human HeLa cells assessed as growth inhibition after 48 hrs by MTT assay
SW480 = assay: Cytotoxicity against human SW480 cells assessed as growth inhibition after 48 hrs by MTT assay; conditions: SW480, 48 h
NCI-H23 = assay: Cytotoxicity against human NCI-H23 cells assessed as growth inhibition after 48 hrs by MTT assay; conditions: NCI-H23, 48 h
HCT-116 [23] = assay: Cytotoxicity against human HCT116 cells assessed as growth inhibition after 48 hrs by MTT assay; conditions: HCT-116, 48 h
A549 [24] = assay: Cytotoxicity against human A549 cells assessed as growth inhibition after 48 hrs by MTT assay; conditions: A549, 48 h
[25] = Cytotoxicity against human Panc 10.05 cells assessed as growth inhibition after 48 hrs by MTT assay; conditions: Panc1005, 48 h
PANC-1 [26] = assay: Cytotoxicity against human PANC1 cells assessed as growth inhibition after 48 hrs by MTT assay; conditions: PANC-1, 48 h
MIA PaCa-2 = assay: Cytotoxicity against human MIAPaCa2 cells assessed as growth inhibition after 48 hrs by MTT assay; conditions: MIA PaCa-2, 48 h
ASPC1 = assay: Cytotoxicity against human AsPC1 cells assessed as growth inhibition after 48 hrs by MTT assay; conditions: ASPC1, 48 h
T98G [27] = assay: Cytotoxicity against human T98G cells assessed as growth inhibition after 48 hrs by MTT assay
[28] = Cytotoxicity against human A172 cells assessed as growth inhibition after 48 hrs by MTT assay; conditions: A 172, 48 h
[29] = Cytotoxicity against human U87MG cells assessed as growth inhibition after 48 hrs by MTT assay; conditions: U-87 MG
[30] = Cytotoxicity against human LN229 cells assessed as growth inhibition after 48 hrs by MTT assay; conditions: LN-229, 48 h
[31] = Cytotoxicity against human U373MG cells assessed as growth inhibition after 48 hrs by MTT assay; conditions: U373 MG
K562 [32] = assay: Cytotoxicity against human K562 cells assessed as growth inhibition after 48 hrs by MTT assay; conditions: K562, 48 h
REH = assay: Cytotoxicity against human REH cells assessed as growth inhibition after 48 hrs by MTT assay
MOLT-4 = assay: Cytotoxicity against human MOLT4 cells assessed as growth inhibition after 48 hrs by MTT assay; conditions: MOLT-4, 48 h
[33] = Cytotoxicity against human CEMC-7 cells assessed as growth inhibition after 48 hrs by MTT assay; conditions: CEMC-7, 48 h
MOLT-3 = assay: Cytotoxicity against human MOLT3 cells assessed as growth inhibition after 48 hrs by MTT assay; conditions: MOLT-3, 48 h
K562 [34] = assay: Cytotoxicity against human K562 cells assessed as growth inhibition after 24 hrs by MTT assay; type: functional, cell-based
Procedure, shortened: (§3)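 Log-phase cells (1 × 10^4 per well) treated 24 h with 0–30 μM at 37 °C, 5% CO2, in triplicate; MTT added for final 3 h; vehicle 0.15% ethanol; IC50 from three separate days, mean ± SE.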

T98G [35] = assay: Cytotoxicity against human T98G cells assessed as growth inhibition after 24 hrs by MTT assay; type: functional, cell-based; procedure, shortened: as §3
HCT-116 [36] = assay: Cytotoxicity against human HCT116 cells assessed as growth inhibition after 24 hrs by MTT assay; type: functional, cell-based; procedure, shortened: as §3
PANC-1 [37] = assay: Cytotoxicity against human PANC1 cells assessed as growth inhibition after 24 hrs by MTT assay; type: functional, cell-based; procedure, shortened: as §3
A549 [38] = assay: Cytotoxicity against human A549 cells assessed as growth inhibition after 24 hrs by MTT assay; type: functional, cell-based; procedure, shortened: as §3

CC[n+]1c(-c2ccccc2)c2cc(N)ccc2c2ccc(N)cc21
Activity [1]: Active

CC(C)=CCC[C@]1(C)C=Cc2c(c(C)cc3c2[nH]c2ccccc23)O1
Activity [2]: Active
Activity (PANC-1 [3]): Active
Activity (T98G [4]): Active
Activity (PANC-1 [5]): Active
Activity (PANC-1 [6]): Active
Activity (T98G [7]): Active
Activity (PANC-1 [8]): Active
Activity (T98G [9]): Active
Activity (T98G [10]): Active
Activity (PANC-1 [11]): Active
Activity (PANC-1 [12]): Active
Activity (T98G [13]): Active
Activity (T98G [14]): Active
Activity (PANC-1 [15]): 15.3%
Activity (T98G [16]): 16.72%
Activity (PANC-1 [17]): 1.13%
Activity (T98G [18]): 9.58%
Activity (PANC-1 [19]): 17.06%
Activity (T98G [20]): 10.13%
Activity (T98G [21]): inactive
growth inhibition (GI) (T98G [22]): tde
IC50 (HeLa): 25 µM
IC50 (SW480): 25 µM
IC50 (NCI-H23): 25 µM
IC50 (HCT-116 [23]): 25 µM
IC50 (A549 [24]): 25 µM
IC50 [25]: 25 µM
IC50 (PANC-1 [26]): 25 µM
IC50 (MIA PaCa-2): 25 µM
IC50 (ASPC1): 25 µM
IC50 (T98G [27]): 25 µM
IC50 [28]: 25 µM
IC50 [29]: 25 µM
IC50 [30]: 25 µM
IC50 [31]: 25 µM
IC50 (K562 [32]): 25 µM
IC50 (REH): 25 µM
IC50 (MOLT-4): 25 µM
IC50 [33]: 25 µM
IC50 (MOLT-3): 25 µM

CC(C)=CCC[C@]1(C)C=Cc2c(c(C)cc3c4ccccc4n(C)c23)O1
Activity [2]: Active
Activity (PANC-1 [3]): inactive
Activity (T98G [4]): inactive
Activity (PANC-1 [5]): inactive
Activity (PANC-1 [6]): inactive
Activity (T98G [7]): inactive
Activity (PANC-1 [8]): inactive
Activity (T98G [9]): inactive
Activity (T98G [10]): inactive
Activity (PANC-1 [11]): inactive
Activity (PANC-1 [12]): inactive
Activity (T98G [13]): inactive
Activity (T98G [14]): inactive
Activity (T98G [21]): inactive
growth inhibition (GI) (K562 [34]): Active
growth inhibition (GI) (T98G [35]): Active
growth inhibition (GI) (HCT-116 [36]): Active
growth inhibition (GI) (PANC-1 [37]): Active
growth inhibition (GI) (A549 [38]): Active
